Each structure is given as a SMILES string.

The target in the test is Prothrombin (Bos taurus, UniProt P00735). In words: Bovine thrombin concentration at which clotting time was prolonged 2x over the control. The class given is functional. Particulars: read-out: I50. The essentials: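 Clotting assay at 25 °C. The read-out was the time from thrombin addition to clot formation.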
For the molecule `CC1CCCN(C(=O)C(CCCNC(=N)N)NS(=O)(=O)c2cccc3c(N(C)C)cccc23)C1` (centres undefined), the IC50 was determined as 6.5 µM.
For `COCCNC(=O)C(CCCNC(=N)N)NS(=O)(=O)c1cccc2c(N(C)C)cccc12` (centres undefined) the value was 4 µM.
The same measure for `C=CCNC(=O)C(CCCN=C(N)N)NS(=O)(=O)c1cccc2c(N(C)C)cccc12` (centres undefined): 10 µM.
In the case of `CN(C)c1cccc2c(S(=O)(=O)NC(CCCN=C(N)N)C(=O)N3CCCCCCC3)cccc12` (centres undefined), the IC50 came out at 1 µM.
For `CCC1CCN(C(=O)C(CCCN=C(N)N)NS(=O)(=O)c2ccc3ccc(C)cc3c2)CC1` (centres undefined) the value was 0.4 µM; for `CCC1CCN(C(=O)C(CCCNC(=N)N)NS(=O)(=O)c2ccc3ccc(OC)cc3c2)CC1` (centres undefined), 0.1 µM.
For `CCC1CCN(C(=O)C(CCCN=C(N)N)NS(=O)(=O)c2ccc3c(c2)C(=O)c2ccccc2C3=O)CC1` (centres undefined), the IC50 came out at 1.5 µM.
For `CCC1CCN(C(=O)C(CCCN=C(N)N)NS(=O)(=O)c2ccc3c(c2)OCCO3)CC1` (centres undefined) the value was 25 µM; for `CN(Cc1ccccc1)C(=O)C(CCCN=C(N)N)NS(=O)(=O)c1cccc2c(N(C)C)cccc12` (centres undefined), 7 µM; for `CCC1CCN(C(=O)C(CCCN=C(N)N)NS(=O)(=O)c2cccc3c([N+](=O)[O-])cccc23)CC1` (centres undefined), 1 µM.
Consider `CCC1CCN(C(=O)C(CCCN=C(N)N)NS(=O)(=O)c2ccc3cc(OC(C)C)ccc3c2)CC1` (centres undefined), for which the IC50 stood at 0.8 µM.
The same measure for `CCC1CCN(C(=O)C(CCCN=C(N)N)NS(=O)(=O)c2ccc3cc(OC)c(OC)cc3c2)CC1` (centres undefined): 0.15 µM; for `CCC1CCN(C(=O)C(CCCNC(=N)N)NS(=O)(=O)c2cccc3c(C#N)cccc23)CC1` (centres undefined): 6 µM; for `CCCCCNC(=O)C(CCCN=C(N)N)NS(=O)(=O)c1cccc2c(N(C)C)cccc12` (centres undefined): 130 µM.
For `CC(C)CNC(=O)C(CCCNC(=N)N)NS(=O)(=O)c1cccc2c(N(C)C)cccc12` (centres undefined) the value was 100 µM; for `CC(=O)N1CCN(C(=O)C(CCCN=C(N)N)NS(=O)(=O)c2cccc3c(N(C)C)cccc23)CC1` (centres undefined), 3.5 µM; for `CCC1CCN(C(=O)C(CCCNC(=N)N)NS(=O)(=O)c2ccc3cc(OC)ccc3c2)CC1` (centres undefined), 0.2 µM.
As for `CCC1CCN(C(=O)C(CCCN=C(N)N)NS(=O)(=O)c2ccc(OC)c3ccccc23)CC1` (centres undefined), the IC50 was found to be 2 µM.
For `CC1CCN(C(=O)C(CCCN=C(N)N)NS(=O)(=O)c2ccc3ccccc3c2)CC1` (centres undefined) the value was 4.5 µM; for `CN(C)c1cccc2c(S(=O)(=O)NC(CCCNC(=N)N)C(=O)N3CCCCCC3)cccc12` (centres undefined), 0.9 µM; for `CN(C)c1cccc2c(S(=O)(=O)NC(CCCNC(=N)N)C(=O)N3CCCC3)cccc12` (centres undefined), 3.3 µM.
Consider `CCC1CCN(C(=O)C(CCCN=C(N)N)NS(=O)(=O)c2ccc3ccc(O)cc3c2)CC1` (centres undefined), for which the IC50 turned out to be 6 µM.
Regarding `CN(C)c1cccc2c(S(=O)(=O)NC(CCCNC(=N)N)C(=O)N3Cc4ccccc4C3)cccc12` (centres undefined), the IC50 was 0.67 µM.
For `CCC1CCN(C(=O)C(CCCNC(=N)N)NS(=O)(=O)c2ccc3c(c2)CCCC3)CC1` (centres undefined) the value was 0.7 µM.
`COc1cc2ccc(S(=O)(=O)NC(CCCN=C(N)N)C(=O)N3CCC(C)CC3)cc2cc1OC` (centres undefined): the IC50 was found to be 0.15 µM.
The same measure for `CCC1CCN(C(=O)C(CCCN=C(N)N)NS(=O)(=O)c2ccc3cc4c(cc3c2)OCCO4)CC1` (centres undefined): 10 µM; for `CCC1CCN(C(=O)C(CCCNC(=N)N)NS(=O)(=O)c2cccc3c2oc2ccccc23)CC1` (centres undefined): 0.2 µM; for `CCc1cc2cc(S(=O)(=O)NC(CCCN=C(N)N)C(=O)N3CCC(CC)CC3)ccc2oc1=O` (centres undefined): 1 µM.
Regarding `COc1ccc2cc(S(=O)(=O)NC(CCCN=C(N)N)C(=O)N3CCC(C)CC3)cc(OC)c2c1` (centres undefined), the IC50 was determined as 0.075 µM.
The same measure for `CCNC(=O)C(CCCN=C(N)N)NS(=O)(=O)c1cccc2c(N(C)C)cccc12` (centres undefined): 100 µM; for `CC1CCN(C(=O)C(CCCN=C(N)N)NS(=O)(=O)c2ccc3c(c2)OCCCO3)CC1` (centres undefined): 8 µM; for `CC1CCN(C(=O)C(CCCN=C(N)N)NS(=O)(=O)c2ccc3c(c2)CCCC3)CC1` (centres undefined): 0.6 µM.
For `CCCCN(C)C(=O)C(CCCNC(=N)N)NS(=O)(=O)c1cccc2c(N(C)C)cccc12` (centres undefined) the value was 2 µM; for `CCC1CCN(C(=O)C(CCCN=C(N)N)NS(=O)(=O)c2cccc3c(O)cccc23)CC1` (centres undefined), 6 µM.
For `CN(C)c1cccc2c(S(=O)(=O)NC(CCCNC(=N)N)C(=O)NC3CC3)cccc12` (centres undefined) the value was 500 µM.
On to `CN(C)c1cccc2c(S(=O)(=O)NC(CCCN=C(N)N)C(=O)N3CCC(c4ccccc4)CC3)cccc12` (centres undefined), for which the IC50 turned out to be 100 µM.
Consider `CCC1CCN(C(=O)C(CCCNC(=N)N)NS(=O)(=O)c2cccc3c(OC(C)C)cccc23)CC1` (centres undefined), for which the IC50 amounted to 0.4 µM.
On to `CN(C)c1cccc2c(S(=O)(=O)NC(CCCNC(=N)N)C(=O)NCCc3ccccc3)cccc12` (centres undefined), for which the IC50 is 150 µM.
The same measure for `CCC1CCN(C(=O)C(CCCN=C(N)N)NS(=O)(=O)c2cccc3ccc(C)cc23)CC1` (centres undefined): 1 µM; for `CCCOc1cccc2c(S(=O)(=O)NC(CCCNC(=N)N)C(=O)N3CCC(CC)CC3)cccc12` (centres undefined): 0.5 µM; for `COCCNC(=O)C(CCCN=C(N)N)NS(=O)(=O)c1cccc2c1CCCC2` (centres undefined): 40 µM.
`CN1CCN(C(=O)C(CCCN=C(N)N)NS(=O)(=O)c2cccc3c(N(C)C)cccc23)CC1` (centres undefined): the IC50 turned out to be 2 µM.
On to `CCC1CCN(C(=O)C(CCCN=C(N)N)NS(=O)(=O)c2ccc3ccccc3c2OC)CC1` (centres undefined), for which the IC50 worked out at 0.4 µM.
The same measure for `N=C(N)NCCCC(NS(=O)(=O)c1ccc2ccccc2c1)C(=O)N1CCCCCC1` (centres undefined): 20 µM; for `CCC1CCN(C(=O)C(CCCNC(=N)N)NS(=O)(=O)c2ccc3c(c2)CCCO3)CC1` (centres undefined): 15 µM; for `CCC1CCN(C(=O)C(CCCN=C(N)N)NS(=O)(=O)c2cccc3c(C(=O)O)cccc23)CC1` (centres undefined): 1000 µM.
The same measure for `N=C(N)NCCCC(NS(=O)(=O)c1ccc2ccccc2c1)C(=O)N1CCOCC1` (centres undefined): 20 µM; for `CCOc1cccc2c(S(=O)(=O)NC(CCCNC(=N)N)C(=O)N3CCC(CC)CC3)cccc12` (centres undefined): 0.1 µM.
The same measure for `CN(C)c1cccc2c(S(=O)(=O)NC(CCCN=C(N)N)C(=O)NCc3ccccc3)cccc12` (centres undefined): 50 µM; for `COc1ccc2ccc(S(=O)(=O)NC(CCCN=C(N)N)C(=O)N3CCC(C)CC3)cc2c1` (centres undefined): 0.1 µM.
On to `COCCCNC(=O)C(CCCNC(=N)N)NS(=O)(=O)c1cccc2c(N(C)C)cccc12` (centres undefined), for which the IC50 is 60 µM.
For `CCc1ccc2cc(S(=O)(=O)NC(CCCNC(=N)N)C(=O)N3CCC(CC)CC3)ccc2c1` (centres undefined) the value was 0.7 µM.
The same measure for `CCC1CCN(C(=O)C(CCCNC(=N)N)NS(=O)(=O)c2ccc3c(c2)OCCCO3)CC1` (centres undefined): 5 µM.
The same measure for `CCC1CCN(C(=O)C(CCCN=C(N)N)NS(=O)(=O)c2cccc3c(N(CC)CC)cccc23)CC1` (centres undefined): 0.3 µM; for `CCCCCCCNC(=O)C(CCCNC(=N)N)NS(=O)(=O)c1cccc2c(N(C)C)cccc12` (centres undefined): 100 µM; for `CCC1CCN(C(=O)C(CCCNC(=N)N)NS(=O)(=O)c2cccc3c(N(C)C)cccc23)CC1` (centres undefined): 0.1 µM.
`CCC1CCN(C(=O)C(CCCN=C(N)N)NS(=O)(=O)c2ccc3cc(N(C)C)ccc3c2)CC1` (centres undefined): the IC50 was determined as 0.3 µM.
For `CCC1CCN(C(=O)C(CCCNC(=N)N)NS(=O)(=O)c2ccc3c(c2)oc2ccccc23)CC1` (centres undefined) the value was 0.3 µM; for `CCC1CCN(C(=O)C(CCCN=C(N)N)NS(=O)(=O)c2ccc3ccccc3c2)CC1` (centres undefined), 1 µM.

These data come from ChEMBL document CHEMBL1121484, “Thrombin inhibitors. 2. Amide derivatives of N alpha-substituted L-arginine” (J Med Chem, 1980).
